Measured values from ChEMBL document CHEMBL2429796, “Discovery and synthesis of novel benzofurazan derivatives as inhibitors of influenza A virus” (Bioorg Med Chem Lett, 2013).
Activity calls are given as the source filed them. No cut-off for these calls is given here.

Experiments:
Influenza A virus = experiment: Antiviral activity against Influenza A virus A/WSN/33(H1N1) infected in MDCK cells after 48 hrs by plaque reduction assay; format: functional, organism-based, A/WSN/1933(H1N1)
Procedure, shortened: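 Plaque-reduction assay in MDCK cells infected with influenza A/WSN/33 (H1N1). IC50 was determined only for compounds positive in an ELISA prescreen for binding to the polymerase PA subunit.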

HEK-293T = experiment: Inhibition of influenza A virus HA-tagged polymerase acidic protien transfected in HEK293T cells after 24 hrs by ELISA; format: cell-based
MDCK = experiment: Cytotoxicity against MDCK cells; format: cell-based, Canis lupus familiaris; conditions: dog
[1] = Influenza A virus, A/WSN/1933(H1N1), MDCK, 48 h, read-out: IC50

| SMILES | IC50 (Influenza A virus; mdck) | inhibition (HEK-293T) | Cytotoxic concentration (MDCK) | IC50 (Influenza A virus; [1]) | Activity (MDCK) |
| --- | --- | --- | --- | --- | --- |
| O=[N+]([O-])c1ccc(Nc2ccc(O)cc2)c2nonc12 | Not Active | Active | – | – | – |
| O=[N+]([O-])c1ccc(Oc2cccc(Br)c2)c2nonc12 | – | Active | > 40 µM | 20 µM | – |
| Nc1cccc(Sc2ccc([N+](=O)[O-])c3nonc23)c1 | – | Active | 40 µM | 10 µM | – |
| O=Cc1ccc(Oc2ccc([N+](=O)[O-])c3nonc23)cc1 | – | Active | > 40 µM | 20 µM | – |
| O=[N+]([O-])c1ccc(OCc2ccccc2)c2nonc12 | Not Active | Active | – | – | – |
| COc1ccc(CSc2ccc(NCc3ccccc3)c3nonc23)cc1 | Not Active | Active | – | – | – |
| O=[N+]([O-])c1ccc(Sc2ccc(F)cc2)c2nonc12 | – | Active | 40 µM | 5 µM | – |
| O=[N+]([O-])c1cccc(CSc2ccc([N+](=O)[O-])c3nonc23)c1 | – | Active | 20 µM | 1 µM | – |
| COc1ccc(CSc2ccc(Cl)c3nonc23)cc1 | Not Active | Active | – | – | – |
| O=[N+]([O-])c1ccc(Sc2ccccc2Br)c2nonc12 | – | Active | 40 µM | > 10 µM | – |
| O=[N+]([O-])c1ccc(SCc2ccccc2)c2nonc12 | Not Active | Active | – | – | 20 µM |
| O=[N+]([O-])c1ccc(Sc2ccc([N+](=O)[O-])c3nonc23)cc1 | – | Active | 40 µM | 10 µM | – |
| O=[N+]([O-])c1ccc(Nc2ccccc2S)c2nonc12 | – | Active | > 80 µM | 20 µM | – |
| N#Cc1ccc(Oc2ccc([N+](=O)[O-])c3nonc23)cc1 | Not Active | Active | – | – | – |
| O=[N+]([O-])c1ccc(Sc2ccccc2)c2nonc12 | Not Active | Active | – | – | 20 µM |
| CNc1ccc(SCc2ccc(OC)cc2)c2nonc12 | Not Active | Active | – | – | – |
| O=[N+]([O-])c1ccc(Oc2ccc(CCO)cc2)c2nonc12 | – | Active | 20 µM | 10 µM | – |
| O=[N+]([O-])c1ccc(SCc2ccc(Br)cc2)c2nonc12 | – | Active | > 10 µM | ≥ 5 µM | – |
| O=[N+]([O-])c1ccc(Nc2ccccc2O)c2nonc12 | Not Active | Active | – | – | – |
| O=[N+]([O-])c1ccc(SCc2ccc(Cl)cc2)c2nonc12 | Not Active | Active | – | – | – |
| COc1ccc(Sc2ccc([N+](=O)[O-])c3nonc23)cc1 | Not Active | Active | 40 µM | – | – |
| O=[N+]([O-])c1ccc(Sc2ccc(Cl)cc2)c2nonc12 | – | Active | 40 µM | 10 µM | – |
| COc1ccc(Oc2ccc([N+](=O)[O-])c3nonc23)cc1 | – | Active | 60 µM | 30 µM | – |
| O=[N+]([O-])c1ccc(Sc2ccc(Br)cc2)c2nonc12 | – | Active | 40 µM | 10 µM | – |
| COc1cccc(Oc2ccc([N+](=O)[O-])c3nonc23)c1 | Not Active | Active | – | – | – |
| O=[N+]([O-])c1ccc(SCc2ccc(F)cc2)c2nonc12 | Not Active | Active | 20 µM | – | – |
